Results as given in ChEMBL document CHEMBL1137570, “3-substituted 7-phenyl-pyrroloquinolinones show potent cytotoxic activity in human cancer cell lines” (J Med Chem, 2007).
pIC50: −log10 of the molar value.

Columns and labels:
[1] = test system: A549; assay: Cell cycle arrest in human A549 cells assessed as accumulation at G1 phase at 1 uM after 24 hrs; assay type: functional
Summary of the method: (§1)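 A549 cells grown 24 h in drug-free medium or with compound at 0.1 or 1 µM. Cells were trypsinized, washed twice in PBS, fixed in cold 70% ethanol (30 min, -20 °C), then washed in citrate phosphate buffer and PBS. RNase (100 µg/mL) for 30 min at 37 °C, then propidium iodide (100 µg/mL) for 30 min at room temperature. Flow cytometry at 488/525 nm, ≥15 000 events, 3-4 repeats.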

[2] = test system: A549; assay: Cell cycle arrest in human A549 cells assessed as accumulation at S phase at 0.1 uM after 24 hrs; assay type: functional; summary of the method: as §1
[3] = Cytotoxicity againat taxol-resistant human A549T24 cells after 72 hrs by MTT assay; assay type: functional, cell-based; conditions: A549, 72 h
[4] = test system: HeLa; assay: Cytotoxicity against human HeLa cells after 72 hrs by MTT assay; assay type: functional, cell-based
Summary of the method: (§2)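 MTT assay. Cells seeded at 7 × 10³ per well; after 24 h, exponentially growing cells were exposed to compound (final 0.005–100 µM) for 72 h. MTT was added for 4 h, then 10% SDS in 0.01 N HCl for 18 h at 37 °C. Absorbance read at 550 nm; survival given as % of untreated cells. IC50 from 6-8 replicate wells, ≥2 independent experiments.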

[5] = test system: OE19; assay: Cytotoxicity against human OE19 cells after 72 hrs by MTT assay; assay type: functional, cell-based; conditions: OE19, 72 h; summary of the method: as §2
[6] = test system: PT-45; assay: Cytotoxicity against human PT45 cells after 72 hrs by MTT assay; assay type: functional, cell-based; conditions: PT-45, 72 h; summary of the method: as §2
[7] = test system: MCF7; assay: Cytotoxicity against human MCF7 cells after 72 hrs by MTT assay; assay type: functional, cell-based; conditions: MCF7, 72 h; summary of the method: as §2
[8] = test system: HepG2; assay: Cytotoxicity against human HepG2 cells after 72 hrs by MTT assay; assay type: functional, cell-based; conditions: HepG2, 72 h; summary of the method: as §2
[9] = test system: A549; assay: Cell cycle arrest in human A549 cells assessed as accumulation at G2/M phase at 1 uM after 24 hrs; assay type: functional; summary of the method: as §1
[10] = Cytotoxicity againat taxol-resistant human A549T12 cells after 72 hrs by MTT assay; assay type: functional, cell-based; conditions: A549, 72 h
[11] = test system: A549; assay: Cell cycle arrest in human A549 cells assessed as accumulation at S phase at 1 uM after 24 hrs; assay type: functional; summary of the method: as §1
[12] = Cytotoxicity against human H295R cells after 72 hrs by MTT assay; assay type: functional, cell-based; conditions: NCI-H295R; summary of the method: as §2
[13] = test system: HT-29; assay: Cytotoxicity against human HT29 cells after 72 hrs by MTT assay; assay type: functional, cell-based; conditions: HT-29, 72 h; summary of the method: as §2
[14] = test system: OVCAR-3; assay: Cytotoxicity against human Ovcar3 cells after 72 hrs by MTT assay; assay type: functional, cell-based; conditions: OVCAR-3, 72 h; summary of the method: as §2
[15] = test system: OE33; assay: Cytotoxicity against human OE33 cells after 72 hrs by MTT assay; assay type: functional, cell-based; conditions: OE33, 72 h; summary of the method: as §2
[16] = test system: A549; assay: Cell cycle arrest in human A549 cells assessed as accumulation at G1 phase at 0.1 uM after 24 hrs; assay type: functional; summary of the method: as §1
[17] = test system: ARO; assay: Cytotoxicity against human Aro cells after 72 hrs by MTT assay; assay type: functional, cell-based; summary of the method: as §2
[18] = test system: A549; assay: Cytotoxicity against human A549 cells after 72 hrs by MTT assay; assay type: functional, cell-based; conditions: A549, 72 h
Summary of the method: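 MTT assay. Cells seeded at 7 × 10³ per well; after 24 h, exponentially growing cells were exposed to compound (final 0.005–100 µM) for 72 h. MTT was added for 4 h, then 10% SDS in 0.01 N HCl for 18 h at 37 °C. Absorbance read at 550 nm; survival given as % of untreated cells.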

[19] = test system: A549; assay: Cell cycle arrest in human A549 cells assessed as accumulation at sub Go phase at 0.1 uM after 24 hrs; assay type: functional
[20] = test system: A549; assay: Cell cycle arrest in human A549 cells assessed as accumulation at G2/M phase at 0.1 uM after 24 hrs; assay type: functional; summary of the method: as §1
[21] = test system: A549; assay: Cell cycle arrest in human A549 cells assessed as accumulation at sub Go phase at 1 uM after 24 hrs; assay type: functional
[22] = test system: A549; assay: Resistance index, ratio of IC50 for A549 cells to IC50 for A549T12 cells; assay type: functional, Homo sapiens

Row | SMILES | Activity [1] | Activity [2] | pIC50 [3] | pIC50 [4] | pIC50 [5] | pIC50 [6] | pIC50 [7] | pIC50 [8] | Activity [9] | pIC50 [10] | Activity [11] | pIC50 [12] | pIC50 [13] | pIC50 [14] | pIC50 [15] | Activity [16] | pIC50 [17] | pIC50 [18] | Activity [19] | Activity [20] | also measured
1 | CCCCn1ccc2c3c(=O)cc(-c4ccccc4)[nH]c3ccc21 | 12.9% | 7.7% | 7.52 | 7.70 | 8.15 | 7.40 | 7.22 | 7.70 | 77.6% | 7.70 | 9.2% | 8.00 | 7.52 | 8.00 | 7.22 | 11.8% | 7.52 | 7.52 | 0.2% | 80.4% | Activity [21]: 0.4%
2 | CCCCCn1ccc2c3c(=O)cc(-c4ccccc4)[nH]c3ccc21 | 15.5% | 7.2% | 7.40 | 7.70 | 8.30 | 7.40 | 7.10 | 7.52 | 75.5% | 7.30 | 8.8% | 7.70 | 6.70 | 7.70 | 7.70 | 12.4% | 7.15 | 7.40 | 1% | 79.6% | Ratio IC50 [22]: 0.8; Activity [21]: 0.4%
3 | O=c1cc(-c2ccccc2)[nH]c2ccc3c(ccn3Cc3ccccc3)c12 | 14.6% | 9.7% | 6.70 | 7.00 | 6.30 | 7.10 | 6.52 | 6.15 | 75.8% | 7.00 | 9.4% | 6.40 | 6.40 | 6.30 | 7.00 | 78.9% | 6.52 | 7.00 | 1.1% | 10.4% | Ratio IC50 [22]: 1; Activity [21]: 0.5%
4 | Cn1ccc2c3c(=O)cc(-c4ccccc4)[nH]c3ccc21 | 15.6% | 8.8% | 6.70 | 7.00 | 7.00 | 7.00 | 6.40 | 6.00 | 74.9% | 6.52 | 9.2% | 7.05 | 6.52 | 6.15 | 6.10 | 66.9% | 6.52 | 6.52 | 6.4% | 18.2% | Ratio IC50 [22]: 1; Activity [21]: 0.3%
5 | O=c1cc(-c2ccccc2)[nH]c2ccc3c(ccn3CC3CC3)c12 | 16.3% | 7% | 7.70 | 7.70 | 7.00 | 7.70 | 7.40 | 7.70 | 74.6% | 7.70 | 8.6% | 8.00 | 7.22 | 8.00 | 7.70 | 16.5% | 7.52 | 7.70 | 0.4% | 75.7% | Ratio IC50 [22]: 1; Activity [21]: 0.3%
6 | CCN(CC)CCn1ccc2c3c(O)cc(-c4ccccc4)nc3ccc21 | – | – | – | – | 5.00 | – | – | – | – | – | – | – | – | – | 4.80 | – | – | – | – | – | –
